In ChEMBL document CHEMBL4513216, “Probing the Open Global Health Chemical Diversity Library for Multistage-Active Starting Points for Next-Generation Antimalarials” (ACS Infect Dis, 2020):

Assay: Toxicity liver stage against HepG2, at 10uM
Format: cell-based
Parameters: test concentration 10 uM, cell line HepG2-A16-CD81EGFP
Conditions: human, HepG2-A16-CD81EGFP cells; read-out: INHIBITION
Summary of the method: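 Uninfected HepG2-A16-CD81EGFP cells, 3 × 10^3 per well, 1536-well, plated on prespotted compound at 10 μM final, parasite-free screening media added to match infected plates; puromycin 10 μM positive, DMSO 0.5% negative; run in parallel with 48 h PbLuc assay at 37 °C, 5% CO2; viability by CellTiter-Glo luminescence, normalized to controls.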

Structure (SMILES)	cytotoxicity at 10 µM [%]
CS(=O)(=O)N1CCN(C(=O)c2cc(-c3ccc(Br)s3)n[nH]2)CC1	-7.62
CCOc1ccc(SCCS(=O)(=O)CC)cc1	-2.91
Cc1csc(C2CCCCN2C(=O)CCCn2cncn2)n1 (configuration not stated)	-8.23
Cc1nc(N2CCN(C(=O)c3ccco3)CC2)c2c(n1)c(C)nn2C	12.1
Cc1noc(C)c1CN1C[C@H](OCC(=O)N(C)C)[C@H]2COC[C@H]21	7.61
CN(C(=O)c1cccn1C)C1CCC(NC(=O)OC(C)(C)C)CC1 (configuration not stated)	-4.18
CC1CCN(C(=O)c2ccnc(-n3cncn3)c2)c2ccccc21 (configuration not stated)	13
Cn1cc(Br)cc1C(=O)NCC(C)(O)c1ccsc1 (configuration not stated)	-49
N#Cc1ccnc(N2CCN(CC(O)c3c(F)cccc3F)CC2)c1 (configuration not stated)	-5.43
O=C1CC(c2ccc(C(=O)O)cc2)c2ncn(-c3ccccc3Cl)c2N1 (configuration not stated)	2.03
CCSc1ncc(CN2CCN(c3ccc(C#N)cc3)C(=O)C2)cn1	-2.54
CC(C)c1nnc2n1CCN(C(=O)c1ccccc1OCC1CC1)C2	10.5
Cc1cccc(C(C(=O)NC(C)(C)CN2CCCC2)N(C)C)c1 (configuration not stated)	-3.73
CSc1ccc2cc(CN(C)CCc3cn[nH]c3)c(=O)[nH]c2c1	-7.23
CCOc1ccc(NC(=O)c2[nH]c(C)cc2C)cc1CO	21.3
CNc1nc2c(s1)C(c1ccccc1F)CC(=O)N2 (configuration not stated)	4.43
CCNC(=O)NCc1ccc(-n2ccc(C(F)(F)F)n2)cc1	-4.7
COCC1CN(Cc2c(C)noc2C)Cc2ccnn2C1 (configuration not stated)	-89.3
CCS(=O)(=O)c1ccccc1N1CCC(NC(C)=O)CC1	-5.31
CCCOCCN1CCC2(CC1)CC(=O)N(Cc1cc(F)cc(F)c1)C2	2.71
COc1ccc(-c2noc([C@@H]3C[C@@H](O)CN3C3CCOCC3)n2)cc1	-1.7

Structure (SMILES)	cytotoxicity at 10 µM [%]
CN(Cc1cccnc1)[C@@H]1CN(C(=O)c2ccco2)[C@@H]2CCCO[C@H]12	-108
COc1cccc(F)c1CN1CCC(c2nccc(C)n2)C1 (configuration not stated)	5.29
Cc1noc(CN(Cc2cccc(C#N)c2)Cc2ccco2)n1	0.554
Cc1cnc(NC(C)Cc2cnccn2)nc1N(C)C (configuration not stated)	0.342
c1cnn(Cc2ccc(CN3CCC4(CCCNC4)C3)cc2)c1 (configuration not stated)	-3.71
Cc1c(S(=O)(=O)N(CCc2ccccc2)Cc2ccn(C)n2)cnn1C	3.82
Cc1nc2c(c(NC(C)C)n1)CCN(C1CCOCC1)CC2	9.26
CN(C)C(=O)c1ccc(CNc2c(Cl)cccc2C#N)cc1	-50.6
CCc1noc(C(C)N2CCN(S(=O)(=O)N3CCCC3)CC2)n1 (configuration not stated)	-0.252
NC(=O)c1nc(CN2CCOC(C(F)(F)F)C2)no1 (configuration not stated)	-3.39
Cc1cccc(Nc2cc(C)nc(C3CCN(C(C)C)C3)n2)n1 (configuration not stated)	9.93
O=C(NCCNc1cnccn1)N1CC=C(c2ccc(O)cc2)CC1	18.6
Cc1[nH]ncc1C(=O)N1CCCC1c1noc(C2CC2)n1 (configuration not stated)	-18.1
COCC(=O)N1CCC2(CC1)CN(c1ccccn1)CCO2	-71.2
COc1ccc(C(=O)NCc2ccc(C(=O)O)o2)cc1	-0.806
O=C(C1CC=CC1)N1CCC2(CCN(Cc3ccccn3)C2=O)C1 (configuration not stated)	0.908
Cc1cnc(CC2COCCN(C(=O)c3cncs3)C2)cn1 (configuration not stated)	3.65
CCCC(=O)N(C)CC(=O)Nc1ccc(Br)cn1	-15.5
Cc1cc(NC(=O)c2ccc(N3CCOCC3)c(F)c2)[nH]n1	-33.9
Cn1ccnc1N1CCN(C(=O)Cc2ccccc2)CC1	3.13
CC(C)c1noc(CNc2cccc(-c3nnnn3C)c2)n1	-5.47

Structure (SMILES)	cytotoxicity at 10 µM [%]
COCCN1CCC2(CC1)C(=O)Nc1ccc(C(=O)NC(C)C)cc12	2.02
Cc1cc(=O)c(C(=O)N2CCCCC2c2ccc(F)cc2)c[nH]1 (configuration not stated)	3.71
Cc1cc(F)ccc1N1CCCC(NC2CCOCC2)C1=O (configuration not stated)	-11.3
CC(Cn1cccn1)NCC(=O)NC1(C#N)CCCCC1 (configuration not stated)	-3.6
CCc1nc(NCCc2nc(C)c(C)s2)c2cnn(C)c2n1	6.31
COc1cc(-c2cnnc(NCC3CC3)n2)cc(OC)c1OC	8.11
CC(C)c1nc2c(n1C)CCN(CC(=O)NCc1ccccn1)C2	-8.52
COCCN1CCCC(Cc2cnc(-c3c(C)nn(C)c3C)cn2)C1 (configuration not stated)	-2.56
Cc1csc(CN2CC[C@H]3C[C@@H](c4nnc(C)[nH]4)O[C@@H]3C2)n1	1.56
O=C(Cc1ccon1)NC1CC2(CCC2)Oc2ccccc21 (configuration not stated)	-6.71
CC1=N[C@@]2(CC[C@@H]3CN(CC(C)C)C[C@@H]32)C(=O)N1	6.5
COCCC1(C(=O)O)CCCN(CC(=O)NCCc2ccccc2)C1 (configuration not stated)	2.66
O=C(NCc1ccccc1CN1CCCC1)Nc1nncs1	6.13
CC(OCC1CC1)C(=O)N1CCCN(Cc2cnn(C)c2)CC1 (configuration not stated)	2.55
CC(=O)N1CCN(C(=O)c2cc(C(C)C)no2)[C@H]2CS(=O)(=O)C[C@H]21	-7.8
Cc1cc(C)cc(OCCN(C)Cc2ccc(S(=O)(=O)N(C)C)o2)c1	8.2
Cc1nsc(N2CCN(C(=O)Nc3ccc4[nH]ccc4c3)CC2)n1	4.52
CSc1ccc2cc(CN(C)CCO)c(=O)[nH]c2c1	5.76
COc1ccccc1CC(=O)N1CCCC(c2nccn2CC(N)=O)C1 (configuration not stated)	12.9
OCCN1CCCC(c2cccc(-c3ccccc3F)n2)C1 (configuration not stated)	5.68
COCC(=O)N1CCCN(c2ncnc3c2CCNCC3)CC1	8.93

Structure (SMILES)	cytotoxicity at 10 µM [%]
CCN(CC)c1ccc2ccc(C(=O)NC3CC3)cn12	-2.6
COC1(CNC(=O)NCCc2ccccc2)CCSC1 (configuration not stated)	-12.6
Nc1cc(CC2COc3ccccc3C2)ccn1 (configuration not stated)	-0.911
Cn1nccc1C(=O)N1C[C@@H]2CN(S(C)(=O)=O)CCO[C@@H]2C1	9.61
CC(C)(C)c1ncc(C(=O)NCc2cccc(C(=O)N3CCCC3)c2)s1	-4.57
COC(=O)c1cccc(C(=O)N(CCC#N)CC(C)(C)C)c1	7.72
CCS(=O)(=O)N1CCC(OCCCc2ccccc2)C1 (configuration not stated)	8.59
CCOCc1nc(CSc2ccncc2)n(C)n1	2.87
Cc1ncc(CN2CCC3(CC2)CC(=O)N(C)C3)cn1	9.8
CCN(Cc1cccc2c1OCO2)C(=O)C(C)c1cccnc1 (configuration not stated)	-4.84
Cc1nc2cc(C(=O)N3CCCC(n4ccnc4)C3)ccc2n1C (configuration not stated)	-8.44
CC(C)CS(=O)(=O)CCNC(=O)Nc1cccc2ncccc12	-11
CNC(=O)c1cnc2n1CCN(Cc1cccnc1OC)C2	8.91
Cn1c(C(N)=O)cc2c1CN(C(=O)C1CCCN(C3CCCC3)C1)CC2 (configuration not stated)	-47.1
O=S(=O)(NC1=NCN(CCc2cccs2)CN1)c1ccccc1	-3.32
CC(C)N(Cc1cccc(Cl)c1)Cc1nnsc1Cl	2.56
CN(Cc1cccc2cnccc12)C(=O)CCc1n[nH]c2c1CCCC2	-7.27
CSC1(CNC(=O)NC(C)Cc2cccc(F)c2)CCOCC1 (configuration not stated)	-15.6
O=C([C@@H]1CCCO1)N1CCC(Cn2cc(-c3ccsc3)nn2)CC1	3.43
